A selection: hits, their analogues and other compounds. The true share with any hit is near 1.9%.
CHRM4 PAM: CHRM4 positive allosteric modulation; AID 624126; activation, % at 3 µM; 360,000 tested, 0.4% active; CHO-K1 hM4/Gqi5, Fluo-8 calcium fluorescence, ACh EC20; 0% = ACh EC20, 100% = maximal ACh;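 active = activation above its plate's cutoff, the mean activation of sample wells plus 3 SD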
CHRM4 agonist: agonists of human muscarinic M4 receptor (CHRM4) | 360,000 tested, 0.14% active | P08173 | AID 624127 | activation, % at 3 µM | CHO-K1 hM4/Gqi5, Fluo-8 calcium fluorescence; vehicle 0%, full acetylcholine response 100%;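 active = activation above the run mean over all test wells plus 3 SD, cut at about 32% in these data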;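 also: peak over basal fluorescence ratio per well then scaled between controls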
CHRM5 PAM: CHRM5 positive allosteric modulation; P08912; CHO-K1 hM5, Fluo-8 calcium, ACh EC20 PAM; 0% = ACh EC20, 100% = ACh EC100; activation, % at 3 µM; 360,000 tested, 0.3% active; AID 624038;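 active = activation above the run cutoff, the mean activation of all test compounds plus 3 SD, cut at about 18% in these data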
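Probe or stimulus: acetylcholine, EC20 level; Assay system: human M5 receptor in CHO-K1 cells; Schedule: compound preincubation 140 s before EC20 acetylcholine addition; Technique: intracellular calcium via Fluo-8 fluorescence; Dosing: single-point, 3 µM nominal; Read-out basis: percent activation from peak-over-basal fluorescence ratio, scaled EC20-to-EC100 acetylcholine; Repeats: one well per compound, no replicates.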
M5 antag: blocks acetylcholine activation of human M5 receptor | inhibition, % at 3 µM | P08912 | 360,000 tested, 0.59% active | CHO-hM5 cells, Fluo-8 calcium fluorescence, ACh EC80;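 active = inhibition above a per-plate cutoff, the mean of that plate's test compounds plus 3 SD, cut at about 27% in these data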
M5 ag: agonists of human muscarinic M5 receptor (CHRM5); 360,000 tested, 0.19% active; AID 624037; P08912; CHO-K1 hM5 cells, Fluo-8 calcium fluorescence; 0% DMSO wells, 100% maximal acetylcholine response; activation, % at 3 µM;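 active = activation above the run's mean over test compounds plus 3 SD, cut at about 23% in these data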;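 also: signal is peak over basal fluorescence ratio across the kinetic read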
M4 antag: CHRM4 antagonism in calcium assay; AID 624125; CHO-hM4 cells, ACh EC80, Fluo-8 calcium fluorescence; 360,000 tested, 0.73% active; inhibition, % at 3 µM;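 active = inhibition above its plate's cutoff, the mean inhibition of sample wells plus 3 SD, cut at about 27% in these data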
Hits are given with their value; – = inactive.

SMILES | CHRM4 PAM | CHRM4 agonist | CHRM5 PAM | M5 antag | M5 ag | M4 antag
O=C(CCCCCn1c(=S)[nH]c2cc3c(cc2c1=O)OCO3)N1CCN(Cc2ccccc2)CC1 | – | – | – | – | – | –
CC(C)C(O)(C#CCN1CCCCC1)c1ccccc1 (stereo not drawn) | – | – | – | 98 | – | 98
CCOC(=O)CN1C(=O)CN(c2ccc(C)c(C)c2)C1=O | – | – | – | – | – | –
COc1ccc(C(C)=O)cc1CSc1nc2cc(C(=O)O)ccc2c(=O)n1Cc1ccccc1 | – | – | – | – | – | 28
Clc1cccc(-c2cc3nc4c(c(NCc5ccco5)n3n2)CCCC4)c1 | – | – | – | – | – | –
Cc1cc(=O)[nH]c(SCC(=O)N2CCCCC2)n1 | – | – | – | – | – | –
CCOC(=O)c1sc2nc(C)cc(C)c2c1N | 51 | – | – | – | – | 28
CC(Oc1ccc(Cl)cc1)C(=O)NNC(=S)NC(=O)c1ccco1 (stereo not drawn) | – | 63 | – | – | 26 | –
COc1ccc(N2CCN(CC(=O)NC(C)c3ccccc3)CC2)cc1 (stereo not drawn) | – | – | – | – | – | –
N#Cc1c(C(F)(F)F)cc(-c2ccco2)nc1SCc1ccccn1 | – | 56 | – | – | – | –
O=c1[nH]ccc2c(O)cccc12 | – | – | – | – | 32.4 | –
CCN(CC(=O)Nc1ccc(NC(C)=O)cc1)C(=O)/C=C/c1c(C)nn(-c2ccc(F)cc2)c1C | – | – | – | – | – | –
Cc1cc(C)nc(NC(=O)c2cccs2)c1 | – | – | – | – | – | –
CCCCN(C)C1=CC2=CC(=C(C#N)C#N)CCC2CC1 (stereo not drawn) | – | 439.2 | – | 84.0 | 670.4 | 81.1
CCNC(=O)CN1C(=O)NC2(CCCc3cc(OC)ccc32)C1=O (stereo not drawn) | – | – | – | – | – | –
CCOC(=O)c1c(C)[nH]c(C)c1C(=O)COc1ccc(NC(=O)c2ccco2)cc1 | – | – | – | – | – | –
CCn1c(COc2ccc3ccccc3c2C)nnc1SCC(=O)Nc1cccc(C(=O)O)c1 | 25 | – | – | – | – | –
O=C(Nc1ccc(Cl)c(Cl)c1)OCc1cncs1 | – | – | – | – | – | –
CCN(CC)CC(=O)NCC1(c2ccccc2)CCCC1 | – | – | – | – | – | 39
COc1ccc(N2CCOCC2)c(NC(=O)c2ccc(Br)o2)c1 | – | – | – | – | – | –
Cc1nn(Cc2ccc(Cl)cc2Cl)c(C)c1NC(=O)Cn1nc([N+](=O)[O-])c(Cl)c1C | – | – | – | – | – | –
O=C(CSc1n[nH]c(=O)n1-c1cccnc1)N1CCOCC1 | – | – | 20 | – | – | –
CCOC(=O)c1sc2nc(OCc3cccnc3)cc(C)c2c1N | 32 | – | – | – | – | –
Cc1ccc(NC(=S)NCC2CCCO2)cc1 (stereo not drawn) | 26 | – | – | – | – | –
COC(=O)c1ccc(C(=O)NC2CCSc3ccccc32)cc1 (stereo not drawn) | – | – | – | – | – | –
Nc1c(C(=O)NCCc2ccccc2)nnn1Cc1ccc(Br)cc1F | – | – | – | – | – | –
CN(C)CCOC(=O)C1(c2ccccc2)CCOCC1 | – | – | – | – | – | –
Cc1cc(C)c(CN2CCN(C(=O)Cn3ccc(N)nc3=O)CC2)c(C)c1 | – | – | – | – | – | –
Fc1ccccc1COc1ccc(Br)cc1CNCc1ccncc1 | – | – | – | – | – | 37
CC(C)n1nc(C(=O)OCC(=O)N2CC(=O)Nc3ccccc32)c2ccccc2c1=O | 20 | – | – | – | – | –

Screening results from PubChem BioAssay.
